40 compounds from PubChem BioAssay can be followed below.

Active and inactive are the calls of the source.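 How the source made its calls, unless noted: active means viability at or below 30% in both replicate assays; inconclusive means viability at or below 30% in just one of the two assays; inactive means the rest.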

A short description of the first experiment: reduced viability of SK-BR-3 breast cancer cells – cell-based, 24 h, human, pilot screen (AID 572;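 active means viability at or below 10% of carrier control in both of two separate runs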;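 further: compound exposure lasted between 18 and 24 h rather than exactly 24 h; 100% = carrier-treated control wells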). The following applies: SK-BR-3 viability, CellTiter-Glo luminescence, at 10 µM, active compounds read low.
As for `CCC1CCCCN1c1nc(-c2ccncc2)nc2ccccc12` (stereo not given), the viability was 76.5% (inactive).
`Cc1nc(NC(=O)c2ccccc2)sc1-c1csc(NCc2ccco2)n1`: the viability is 82% (inactive).
Turning to `COc1ccc(OCCN2C(=O)NC(C)(c3ccc(C)cc3)C2=O)cc1` (stereo not given), the viability is 119% (inactive).
Still for that read-out and setting: for `Cc1cc(S(=O)(=O)N2CCN(c3ncccn3)CC2)ccc1-n1cnnn1` the value was 94% (inactive); for `O=C(NCC(=O)N(c1cccnc1)C(C(=O)NC1CCCCC1)c1cccnc1)c1ccco1` (stereo not given), 111% (inactive); for `CCOC(=O)Nc1nnc(-c2ccccc2OC)s1`, 86% (inactive).
With `CCc1nnc(SCc2cn3c(C)cc(C)nc3n2)n1N`, the viability was 96% (inactive).
On the same count and under the same terms, for `CCOc1cc(/C=N/n2cnnc2)cc(Br)c1O` the value was 104% (inactive); for `COc1ccc(Nc2nc(Nc3ccc(OC)cc3)nc(-n3[nH]c(=O)c(C)c3C)n2)cc1`, 79% (inactive); for `CC(O)c1cc2c(cc1NC(=O)c1cnn3c1NC(c1ccco1)CC3C(F)(F)F)OCO2` (stereo not given), 93% (inactive).
Regarding `CC(C)n1nc(C(=O)Nc2nc3ccc(S(C)(=O)=O)cc3s2)c2ccccc2c1=O`, the viability is 87% (inactive).
On the same count and under the same terms, the value for `CC(CC(=O)NCc1ccccc1)C1CCCO1` (stereo not given) was 130% (inactive); that for `CCCCn1cnc2c(c1=O)c1nc3ccccc3nc1n2Cc1ccc2c(c1)OCO2` was 85% (inactive).
Consider `COc1ccc(-n2nnnc2SCC(=O)c2ccc(O)c(O)c2)cc1`, for which the viability was 74% (inactive).
On the same count and under the same terms, the value for `CCN(CC)CCn1c(OC)cc(=O)[nH]c1=O` was 93% (inactive).
Still for that read-out and setting: the value for `O=C(c1ccco1)N1CCN(c2nc(C(F)(F)F)nc3c2nnn3Cc2ccccc2)CC1` was 133% (inactive); that for `O=C(O)c1ccc(NC(=O)c2cccs2)cc1` was 87% (inactive); that for `NS(=O)(=O)c1cc2c(cc1C(F)(F)F)NCNS2(=O)=O` was 100% (inactive).
For the compound `Cc1ccc(CCNC(=O)C2CCC(=O)N2C2CCCC2)cc1` (stereo not given), the viability was 79% (inactive).
Regarding `COc1cccc(NS(=O)(=O)c2ccc3[nH]cc(C(=O)NC4CC4)c(=O)c3c2)c1`, the viability is 101% (inactive).
On to `CCn1cc(C(=O)O)c(=O)c2ccc(C)nc21`, for which the viability was 106% (inactive).
On to `Cc1nc2ccc(S(=O)(=O)NCC(=O)N3CCc4ccccc4C3)cc2s1`, for which the viability was 87% (inactive).
Consider `c1coc(CN2CN=C(Nc3nc4ccccc4s3)NC2)c1`, for which the viability was 91% (inactive).
Turning to `COc1cc(NS(=O)(=O)c2ccc(N)cc2)nc(OC)n1`, the viability was 109% (inactive).
On to `Cc1ccc2nc3c(cc(C(=O)NCC4CCCO4)n3C)c(=O)n2c1` (stereo not given), for which the viability is 134% (inactive).
As to `COc1ccc2c(c1)c(CC(=O)OCC(=O)O)c(C)n2C(=O)c1ccc(Cl)cc1`, the viability is 133% (inactive).
Regarding `CCCn1cnc2c(cnn2-c2ccc(F)cc2)c1=O`, the viability is 100% (inactive).
Turning to `CCN(CCO)C(=O)CC(c1ccccc1)c1cc(Br)ccc1O` (stereo not given), the viability was 101% (inactive).
On the same count and under the same terms, for `COc1cc2c(cc1OC)C(/C(C#N)=N\O)=NC(C)(C)C2` the value was 86% (inactive).
In the case of `O=C(O)COc1cccc(NC(=O)C2CCCO2)c1` (stereo not given), the viability is 81% (inactive).
The same measure, in the same setting: the value for `CN1CCN(C(=O)c2ccc3c(=O)n(CCc4ccccc4)c(=S)[nH]c3c2)CC1` was 102% (inactive); that for `CN(CCNC(=O)c1ccc(N2CCCC2=O)cc1)CCc1ccccc1` was 72% (inactive); that for `COc1cccc(OCC(=O)Nc2ccccc2C(N)=O)c1` was 110% (inactive).
With `CN1CC=C2C(C#N)=C(N)C(C#N)(C#N)C(c3cccc(Cl)c3Cl)C2C1` (stereo not given), the viability is 115% (inactive).
Regarding `Cn1c(C(=O)OC(C(=O)NC2CCCC2)c2cccnc2)cc2sccc21` (stereo not given), the viability was 74% (inactive).
`Cc1ccc(NC(=O)COC(=O)c2ccn(C)n2)cc1`: the viability is 76% (inactive).
As to `FC(F)(F)c1ccc(Sc2nnc(-c3cccs3)n2CC2CCCO2)nc1` (stereo not given), the viability is 68% (inactive).
Turning to `COc1ccc(-n2c(SCC(=O)N3CCCCC3C)nnc2-c2cccnc2)cc1` (stereo not given), the viability is 87% (inactive).
Still for that read-out and setting: the value for `CCOC(=O)c1ccc(N(CC(=O)NC2CCCC2)C(=O)CNC(=O)c2ccco2)cc1` was 90% (inactive).
For the compound `COC(=O)c1ccccc1NC(=O)C1CCN(S(=O)(=O)c2cc(C)ccc2OC)CC1`, the viability is 78% (inactive).

The nature of another experiment: HUVEC growth inhibition – cell-based, human, primary screen (AID 575).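 Further: 100% = median of untreated cell wells with 0.1% DMSO on each plate.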 Particulars: HUVEC proliferation, CellTiter-Glo luminescence, 72 h; at 10 µM; active compounds read low. An outline of the steps: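 Material: primary human umbilical vein endothelial cells / Schedule: 72 h exposure, 37 °C, 5% CO2, 30 min RT equilibration / Signal: ATP-based CellTiter-Glo luminescent read / Read-out basis: percent of median DMSO-control luminescence / Control set: 32 DMSO-only cell-control wells (high), 32 MePR drug-control wells (low) per plate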
Turning to `CCC1CCCCN1c1nc(-c2ccncc2)nc2ccccc12` (stereo not given), the viability is 15.1% (active).
As for `Cc1nc(NC(=O)c2ccccc2)sc1-c1csc(NCc2ccco2)n1`, the viability is 89% (inactive).
With `COc1ccc(OCCN2C(=O)NC(C)(c3ccc(C)cc3)C2=O)cc1` (stereo not given), the viability was 101% (inactive).
On to `Cc1cc(S(=O)(=O)N2CCN(c3ncccn3)CC2)ccc1-n1cnnn1`, for which the viability was 120% (inactive).
`O=C(NCC(=O)N(c1cccnc1)C(C(=O)NC1CCCCC1)c1cccnc1)c1ccco1` (stereo not given): the viability is 113% (inactive).
Turning to `CCOC(=O)Nc1nnc(-c2ccccc2OC)s1`, the viability was 98.2% (inactive).
For `CCc1nnc(SCc2cn3c(C)cc(C)nc3n2)n1N`, the viability is 96.5% (inactive).
Regarding `CCOc1cc(/C=N/n2cnnc2)cc(Br)c1O`, the viability was 103% (inactive).
Same read-out and setting: the value for `COc1ccc(Nc2nc(Nc3ccc(OC)cc3)nc(-n3[nH]c(=O)c(C)c3C)n2)cc1` was 92.8% (inactive); that for `CC(O)c1cc2c(cc1NC(=O)c1cnn3c1NC(c1ccco1)CC3C(F)(F)F)OCO2` (stereo not given) was 97.2% (inactive).
`CC(C)n1nc(C(=O)Nc2nc3ccc(S(C)(=O)=O)cc3s2)c2ccccc2c1=O`: the viability was 86.1% (inactive).
`CC(CC(=O)NCc1ccccc1)C1CCCO1` (stereo not given): the viability is 102% (inactive).
With `CCCCn1cnc2c(c1=O)c1nc3ccccc3nc1n2Cc1ccc2c(c1)OCO2`, the viability was 85.9% (inactive).
Take `COc1ccc(-n2nnnc2SCC(=O)c2ccc(O)c(O)c2)cc1`: the viability is 58.6% (inactive).
For the compound `CCN(CC)CCn1c(OC)cc(=O)[nH]c1=O`, the viability was 104% (inactive).
For `O=C(c1ccco1)N1CCN(c2nc(C(F)(F)F)nc3c2nnn3Cc2ccccc2)CC1`, the viability is 69.2% (inactive).
For the compound `O=C(O)c1ccc(NC(=O)c2cccs2)cc1`, the viability is 94.7% (inactive).
For the compound `NS(=O)(=O)c1cc2c(cc1C(F)(F)F)NCNS2(=O)=O`, the viability is 91% (inactive).
As for `Cc1ccc(CCNC(=O)C2CCC(=O)N2C2CCCC2)cc1` (stereo not given), the viability is 99.7% (inactive).
With `COc1cccc(NS(=O)(=O)c2ccc3[nH]cc(C(=O)NC4CC4)c(=O)c3c2)c1`, the viability was 70.3% (inactive).
For `CCn1cc(C(=O)O)c(=O)c2ccc(C)nc21`, the viability is 92.1% (inactive).
Regarding `Cc1nc2ccc(S(=O)(=O)NCC(=O)N3CCc4ccccc4C3)cc2s1`, the viability was 106% (inactive).
On to `c1coc(CN2CN=C(Nc3nc4ccccc4s3)NC2)c1`, for which the viability is 115% (inactive).
In the case of `COc1cc(NS(=O)(=O)c2ccc(N)cc2)nc(OC)n1`, the viability is 80.7% (inactive).
`Cc1ccc2nc3c(cc(C(=O)NCC4CCCO4)n3C)c(=O)n2c1` (stereo not given): the viability was 110% (inactive).
For the compound `COc1ccc2c(c1)c(CC(=O)OCC(=O)O)c(C)n2C(=O)c1ccc(Cl)cc1`, the viability is 66.8% (inactive).
With `CCCn1cnc2c(cnn2-c2ccc(F)cc2)c1=O`, the viability was 90.9% (inactive).
Consider `CCN(CCO)C(=O)CC(c1ccccc1)c1cc(Br)ccc1O` (stereo not given), for which the viability was 101% (inactive).
Consider `COc1cc2c(cc1OC)C(/C(C#N)=N\O)=NC(C)(C)C2`, for which the viability is 107% (inactive).
`O=C(O)COc1cccc(NC(=O)C2CCCO2)c1` (stereo not given): the viability is 102% (inactive).
In the case of `CN1CCN(C(=O)c2ccc3c(=O)n(CCc4ccccc4)c(=S)[nH]c3c2)CC1`, the viability was 66.2% (inactive).
With `CN(CCNC(=O)c1ccc(N2CCCC2=O)cc1)CCc1ccccc1`, the viability is 99% (inactive).
On the same count and under the same terms, the value for `COc1cccc(OCC(=O)Nc2ccccc2C(N)=O)c1` was 99.9% (inactive).
`CN1CC=C2C(C#N)=C(N)C(C#N)(C#N)C(c3cccc(Cl)c3Cl)C2C1` (stereo not given): the viability was 69.7% (inactive).
In the case of `Cn1c(C(=O)OC(C(=O)NC2CCCC2)c2cccnc2)cc2sccc21` (stereo not given), the viability is 110% (inactive).
In the case of `Cc1ccc(NC(=O)COC(=O)c2ccn(C)n2)cc1`, the viability is 90.8% (inactive).
Regarding `FC(F)(F)c1ccc(Sc2nnc(-c3cccs3)n2CC2CCCO2)nc1` (stereo not given), the viability is 104% (inactive).
Same read-out and setting: for `COc1ccc(-n2c(SCC(=O)N3CCCCC3C)nnc2-c2cccnc2)cc1` (stereo not given) the value was 98.7% (inactive); for `CCOC(=O)c1ccc(N(CC(=O)NC2CCCC2)C(=O)CNC(=O)c2ccco2)cc1`, 95.4% (inactive).
Consider `COC(=O)c1ccccc1NC(=O)C1CCN(S(=O)(=O)c2cc(C)ccc2OC)CC1`, for which the viability was 78.9% (inactive).
